mHtt clearance = clearance of mutant huntingtin inclusions, primary screen, imaging, HeLa Exon1htt(103Q)mCFP, confocal imaging; 47,000 tested, 0.42% active; aggregate imaging; zero = plate's median compound well; AID 853, 2007; inhibition, % at 1.5 µM;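 active means inhibition of aggregate fluorescence above about 70%, also judged a hit by eye on the cell image, limit read from the data, passing the limit was not always enough; inconclusive means no rule stated for this call; inactive means not judged a hit on image review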;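 further: cells exposed to compound for three days before fixation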
Jurkat viability = cytotoxicity toward Jurkat T cells, primary screen, cytotoxicity control, cell-based, Jurkat E6.1, 60K MLSMR library; Jurkat E6.1 viability, ATP luminescence, 48 h; inhibition, % at 4 µM; 56,000 tested, 1.2% active; AID 463, 2006;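 active means inhibition above the mean inhibition of all tested compounds plus 3 SD, cut at about 28% in these data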
HEK293 NFkB inh = inhibitors of PMA/ionomycin-induced NF-kB reporter, primary screen, antigen receptor NF-kB inhibitor project, cell-based, HEK-293 luciferase reporter, luminescence. HEK-293 NF-kB luciferase reporter. inhibition, % at 3 µM. 62,000 tested, 0.21% active;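 active means inhibition above the mean of all tested compounds plus 3 SD, cut at about 40% in these data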;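 further: 0% = stimulated DMSO wells and 100% = 10 µM reference inhibitor 5653914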
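System – HEK-293 cells with stable firefly luciferase reporter driven by four HIV NF-kB elements · Doses – one dose, 3 µM · Schedule – 1 h compound pre-incubation, 16 h PMA/ionomycin at 37 °C · Technique – luminescence from luciferase substrate reagent · Measure – percent inhibition normalized per plate to DMSO and reference-inhibitor controls · Replicates – tested once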
D1 mod = D1 CRE-luciferase signal change, two-sided – cell-based, HEK293 D1, dopamine EC30, D1 allosteric modulator project, primary screen | B-score at 10 µM | 58,000 tested, 5.9% active | D(1A) dopamine receptor (Homo sapiens), P21728 | dopamine EC30 potentiation; actives deviate in either direction;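 active means luminescence count or its row- and column-corrected plate score outside the 99.7% band of the plate's sample wells, on either side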
Target sequence (P21728 whole entry, looked up): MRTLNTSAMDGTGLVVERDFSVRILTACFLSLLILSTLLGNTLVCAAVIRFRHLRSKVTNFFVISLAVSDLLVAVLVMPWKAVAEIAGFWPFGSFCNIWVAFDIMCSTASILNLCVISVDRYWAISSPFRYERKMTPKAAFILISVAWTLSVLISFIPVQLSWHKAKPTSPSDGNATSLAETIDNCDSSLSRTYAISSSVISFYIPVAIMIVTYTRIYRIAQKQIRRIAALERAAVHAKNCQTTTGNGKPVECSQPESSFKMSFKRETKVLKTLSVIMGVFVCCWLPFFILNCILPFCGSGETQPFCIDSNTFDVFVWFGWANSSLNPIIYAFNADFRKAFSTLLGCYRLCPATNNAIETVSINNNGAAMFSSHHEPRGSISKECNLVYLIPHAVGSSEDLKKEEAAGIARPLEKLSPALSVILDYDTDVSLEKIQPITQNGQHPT
M1 antag = antagonists of rat M1 muscarinic receptor; AID 628, 2007; CHO-M1 cells, Fluo-4 calcium, ACh EC80 antagonist mode; active compounds read low; B-score at 10 µM; 64,000 tested, 3.4% active;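 active means calcium fluorescence response, raw or row-and-column corrected B-score, differing from the plate sample mean either way at a set confidence level, mostly lower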
M1 agonist = M1 muscarinic receptor agonists, primary screen, CHO-M1 cells, Fluo-4 calcium, agonist mode; B-score at 10 µM; AID 626, 2007; Fluo-4 calcium fluorescence; active compounds read high; 64,000 tested, 3% active; Muscarinic acetylcholine receptor M1;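 active means fluorescence rise, raw or as B-score row- and column-corrected plate score, outside the 99.7% band of its plate's samples, either direction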
M1 ag confirm = rat M1 muscarinic receptor agonists, confirmation, CHO-M1 cells, Fluo-4 calcium, duplicate retest; shares compounds with M1 agonist; Fluo-4 calcium fluorescence, agonist mode; actives lie on both sides; fluorescence change (max-min) at 10 µM; 1,700 tested, 19% active;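 active means fluorescence change differs from the solvent-only DMSO control mean at a set confidence level in both duplicate runs; inconclusive means differs from solvent-only control mean in just one of two runs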;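 further: an EC20 dose of acetylcholine follows compound addition during the same imaging run; raw fluorescence intensity difference in instrument units with no normalization to controls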
M4 agonist ctr = agonist activity at rat M4 receptor, confirmation, counter-screen for M1 allosteric modulator project, cell-based, agonist mode. shares compounds with M1 agonist. CHO M4/Gqi5 cells, Fluo-4 calcium fluorescence; actives lie on both sides. fluorescence change (max-min) at 10 µM. 1,700 tested, 9% active. AID 1741, 2009;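 active means fluorescence change differing from the plate's solvent-only control wells at 99.7% confidence in both duplicates, whether higher or lower; inconclusive means differs from solvent controls in only one of two duplicates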
* marks the source's active call; other numbers are inactive results; ? = inconclusive; / = no result shown. An excerpt weighted towards active compounds, which were near 9.5% of everything screened.

SMILES | mHtt clearance | Jurkat viability | HEK293 NFkB inh | D1 mod | M1 antag | M1 agonist | M1 ag confirm | M4 agonist ctr
CCN(CC)c1ccc(NC(=O)c2ccco2)c(C)c1 | / | -4 | -4 | -0.079 | -0.4 | 0.14 | / | /
CCN=C1SC(CC(=O)Nc2ccccc2)C(=O)N1CC (centres undefined) | 37 | 4 | -6 | 1.3 | -3.8* | 11* | ? | -56
CC(C)OP(=O)(c1ccc(N(C)C)cc1)C(O)c1ccccc1 (centres undefined) | -27 | / | / | / | / | / | / | /
O=C(Cn1c(SCC(=O)NC2CCCC2)nnc1-c1ccncc1)Nc1ccc2c(c1)OCO2 | 6 | -6 | 14 | -0.59 | -0.1 | -0.97 | / | /
O=S(=O)(c1cccs1)N1CCN(CC(O)COc2cc(Cl)ccc2Cl)CC1 (centres undefined) | / | 25 | 15 | -1 | -1.5 | 3 | / | /
COc1ccc(F)cc1CN1CCN(c2cc(C)nc3c4c(C)cc(C)nc4nn23)CC1 | -352 | 10 | 0 | -0.1 | -0.92 | 3.5* | ? | -38
CCOC(=O)/C(C#N)=C1/SC(CCO)C(=O)N1c1ccccc1 (centres undefined) | 31 | / | / | / | 0.43 | -0.69 | / | /
O=C(Nc1sccc1C(=O)NCc1ccco1)c1cccnc1 | -2 | 12 | 7 | / | 0.6 | 1.8 | / | /
Cc1sc2nc(CSc3nc4ccccc4c(=O)n3CCCN3CCOCC3)[nH]c(=O)c2c1C | / | 2 | 12 | 0.37 | -0.025 | 11* | -2.2 | -41
CC1Cc2ccccc2N1C(=O)CCNS(=O)(=O)c1cccc2nsnc12 (centres undefined) | / | 9 | 7 | -0.77 | -0.04 | 2.7* | ? | ?
CC(C)OC(=O)Cn1cnc2ccc(Br)cc2c1=O | -5 | -4 | 6 | -0.88 | -0.00036 | 0.59 | / | /
CN(C)S(=O)(=O)c1ccc(C(=O)OCn2nnc3ccccc3c2=O)cc1 | 62 | / | / | / | / | / | / | /
COc1ccc2nc(N3CCCC3)c(C#N)cc2c1 | -29 | 6 | 18 | 2.8 | -1.2 | 92* | 1016* | 1175*
O=C(CN(Cc1ccccc1Cl)C(=O)Cn1nnc(-c2cccs2)n1)NCC1CCCO1 (centres undefined) | / | -1 | 13 | / | -1.3 | 7.7* | -12 | -15
Cc1cccc2cc(CN(Cc3ccco3)C(=O)c3cccs3)c(=O)[nH]c12 | / | -1 | 10 | 0.99 | 0.33 | -0.29 | / | /
CN(C)CCNS(=O)(=O)c1ccc(Cl)cc1 | 1 | -2 | 10 | -0.27 | 0.016 | 0.27 | / | /
O=C(CSc1nc2ccccc2c(=O)n1Cc1ccco1)N1CCCCCC1 | 43 | 2 | 6 | / | -1.1 | 2* | ? | -62
CCN1CCN(c2nc3c(C)cccn3c(=O)c2/C=C(\C#N)S(=O)(=O)c2ccccc2)CC1 | / | / | / | -1 | -3 | 8.9* | 31 | 2.4
COc1ccc(C(=O)NCCn2cc(SCC(=O)Nc3cc(C)on3)c3ccccc32)cc1OC | -13 | 4 | 4 | 0.23 | -0.16 | 3.5* | -27* | -53
CCOC(=O)C1CCCN(C(=O)Cn2sc3nc(C)cc(C)c3c2=O)C1 (centres undefined) | / | 2 | 8 | -0.11 | 0.71 | 5.9* | 25 | -35
Clc1ccc(-c2nnnn2-c2ccc(Cl)c(Cl)c2)cc1Cl | 29 | / | / | / | / | / | / | /
COc1ccc(CCNC(=O)CN2CCN(c3cccc(Cl)c3)CC2)cc1OC | / | 1 | 13 | -2 | 0.73 | -0.49 | / | /
CCCCOc1ncnc2c1[nH]c1ccc(F)cc12 | / | 61* | 19 | -1.8 | -2.8 | 5.4* | -1.7 | -35
CCOC(=O)C1CCCN(C(=O)Cc2c(C(=O)O)[nH]c3ccccc23)C1 (centres undefined) | -225 | / | 8 | / | 0.81 | 4.6* | 41 | -24
Cn1c(=O)cc(SCC(=O)NCc2cccnc2)c2ccccc21 | -30 | -5 | -3 | -0.89 | -0.24 | 0.058 | / | /
SMILES | mHtt clearance | Jurkat viability | HEK293 NFkB inh | D1 mod | M1 antag | M1 agonist | M1 ag confirm | M4 agonist ctr
CCCCc1cc(O)c(CCCC)c(O)c1 | 48 | 2 | -5 | 2.4 | -3.3* | 37* | 275* | 320*
O=C(CCCCCNc1nc(=S)[nH]c2ccccc12)N1CCN(c2ccccn2)CC1 | 15 | / | 13 | -0.0021 | -1.6 | 15* | -9 | -32
c1ccc(-n2ncc3c2ncn2cnnc32)cc1 | / | -2 | 21 | / | -0.77 | 27* | -9.5 | -33
COC(=O)c1ccc(N2C(=O)c3ccc(OC)c(OC)c3C2=O)cc1 | / | -5 | 14 | / | 0.6 | 1 | / | /
CCN1CCc2c(sc(NC(=O)c3ccc(S(=O)(=O)N4CCOCC4)cc3)c2C(N)=O)C1 | / | 0 | 13 | / | -0.34 | 0.8 | / | /
CN(C(=O)c1cccc(Nc2ccc(-c3ccc4c(c3)OCCO4)nn2)c1)C1CCCCC1 | -16 | / | / | / | / | / | / | /
Cc1ccc(-c2nc(CSCC(=O)N3CCN(c4ccccn4)CC3)c(C)o2)cc1 | / | 29 | 13 | -2.9 | -2.3* | 5.6* | ? | -52
CC1=NC(=O)C(N=Nc2cccc3ccccc23)N1c1ccccc1 (centres undefined) | 10 | / | / | / | / | / | / | /
COc1cccc(NC(=O)c2cccs2)c1 | -10 | -2 | -2 | 0.96 | -0.13 | 2.4* | ? | ?
Cc1ccc(-n2c(SCC(=O)OC(C)C)nnc2-c2ccncc2)cc1 | -33 | -4 | 9 | 0.11 | 0.29 | -1 | / | /
COc1ccccc1N1CCN(c2nc(N)c(C#N)c(CC#N)c2C#N)CC1 | -8 | / | 15 | / | -0.035 | -0.71 | / | /
COc1ccc(N(CC(=O)NC2CCCC2)C(=O)Cn2nnc(-c3ccc(C)cc3)n2)cc1OC | / | -2 | 18 | / | 0.022 | 13* | ? | -59
COc1ccc(-c2ccc(-c3noc(-c4ccccc4)n3)c(OC)n2)cc1 | -5 | 2 | 0 | 2.3 | -0.02 | -2.9* | 8.5 | -5.6
COc1ccc2c3c(cccc13)NN=C2C | -16 | 2 | 7 | -0.15 | -0.078 | 0.6 | / | /
COc1ccc(O)c(-c2[nH]ncc2C(=O)c2ccccc2C)c1 | -34 | / | 19 | 1 | 0.72 | 0.67 | / | /
Cc1c(NS(=O)(=O)c2ccc3c(c2)c(=O)n(C)c(=O)n3C)c(=O)n(-c2ccccc2)n1C | / | / | 10 | 0.11 | -0.028 | 1.1 | / | /
